Data taken from ChEMBL document CHEMBL3612020.
The source made the active and inactive calls. No cut-off for these calls is given here.

Assays:
[1] = target: T1, D-amino-acid oxidase (Homo sapiens, UniProt P14920); test: Inhibition of recombinant human DAAO expressed in HEK cells using D-serine as substrate assessed as formation of alpha-keto acid, ammonia, […] after 20 mins by horseradish peroxidase/o-phenylenediamine-based assay; set-up: species or system HEK293
Outline: (§1)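 Human DAAO from HEK cells: lysate in 50 mM Tris pH 8.5 with 100 µM FAD, sonicated, then ion-exchange purified with a 0–0.5 M NaCl gradient. […] Enzyme set to give 2.0 mOD/min uninhibited. Rate read as absorbance change at 411 nm. Mean ± SD of ≥4 experiments in most cases.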

[2] = Metabolic stability in mouse liver microsomes assessed as compound remaining at 5 uM after 60 mins by LC/MS/MS analysis in presence of UDPGA; type: ADME; conditions: 1 h
Outline: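 Glucuronidation in mouse liver microsomes (0.5 mg/mL): 50 mM Tris-HCl pH 7.5, 8 mM MgCl2, 25 µg/mL alamethicin, pre-incubated at 37 °C. Started with 2 mM UDPGA (final), in duplicate, for 60 min. Quenched with cold acetonitrile plus internal standard; LC/MS/MS read-out, with cofactor-free controls.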

[3] = Metabolic stability in mouse liver microsomes assessed as compound remaining at 5 uM after 60 mins by LC/MS/MS analysis in presence of NADPH; type: ADME; conditions: 1 h
Outline: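 Mouse liver microsomes (0.5 mg/mL) with 5 µM test compound in 100 mM potassium phosphate pH 7.4 plus NADPH regenerating system (1.3 mM NADPH). Reaction started with microsomes, run in duplicate for 60 min, quenched with cold acetonitrile containing internal standard. Parent quantified by LC/MS/MS; cofactor-free controls included.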

[4] = target: T1, D-amino-acid oxidase; test: Inhibition of DAAO (unknown origin); outline: as §1
[5] = target: T1, D-amino-acid oxidase; test: Competitive inhibition of recombinant human DAAO expressed in HEK cells by double reciprocal plot analysis in presence of D-serine; set-up: species or system HEK293
Outline: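 hDAAO was purified from HEK cell lysate by ion-exchange FPLC. […] Activity was read as the rate of absorbance change at 411 nm. The mode of inhibition and Ki came from a double reciprocal plot.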

[6] = target: T1, D-amino-acid oxidase; test: Inhibition of recombinant human DAAO expressed in HEK cells in presence of 10 to 100 uM of FAD; type: cell-based; conditions: HEK293
Outline: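 Reactions ran in 50 mM Tris pH 8.5 with 2% DMSO final, for 20 min at room temperature. Absorbance rate was read at 411 nm. IC50 was determined with FAD raised from 10 to 100 µM.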

[7] = tested on: Salmonella typhimurium; test: Mutagenicity in Salmonella typhimurium TA100 by Ames test in presence of S9 mixture; type: toxicity, organism-based; conditions: salmonella enterica subsp. enterica serovar typhimurium
[8] = target: Voltage-gated inwardly rectifying potassium channel KCNH2 (Homo sapiens, UniProt Q12809); test: Inhibition of human ERG up to 25 uM
[9] = target: T2, Glutamate NMDA receptor; GRIN1/GRIN2A (Homo sapiens) (UniProt Q05586+Q12879); test: Inhibition of NMDA receptor agonist binding site (unknown origin) at 10 uM relative to control; type: protein-complex assay
[10] = target: T2, Glutamate NMDA receptor; GRIN1/GRIN2A (Homo sapiens); test: Inhibition of NMDA receptor glycine binding site (unknown origin) at 10 uM relative to control; type: protein-complex assay
[11] = target: T2, Glutamate NMDA receptor; GRIN1/GRIN2A (Homo sapiens); test: Inhibition of NMDA receptor phencyclidine binding site (unknown origin) at 10 uM relative to control; type: protein-complex assay
[12] = target: T2, Glutamate NMDA receptor; GRIN1/GRIN2A (Homo sapiens); test: Inhibition of NMDA receptor MK801 binding site (unknown origin) at 10 uM relative to control; type: protein-complex assay
[13] = target: T3, Glycine receptor subunit alpha-1 (Homo sapiens) (UniProt P23415); test: Inhibition of strychnine-sensitive glycine receptor (unknown origin) at 10 uM relative to control
T3 sequence (whole entry): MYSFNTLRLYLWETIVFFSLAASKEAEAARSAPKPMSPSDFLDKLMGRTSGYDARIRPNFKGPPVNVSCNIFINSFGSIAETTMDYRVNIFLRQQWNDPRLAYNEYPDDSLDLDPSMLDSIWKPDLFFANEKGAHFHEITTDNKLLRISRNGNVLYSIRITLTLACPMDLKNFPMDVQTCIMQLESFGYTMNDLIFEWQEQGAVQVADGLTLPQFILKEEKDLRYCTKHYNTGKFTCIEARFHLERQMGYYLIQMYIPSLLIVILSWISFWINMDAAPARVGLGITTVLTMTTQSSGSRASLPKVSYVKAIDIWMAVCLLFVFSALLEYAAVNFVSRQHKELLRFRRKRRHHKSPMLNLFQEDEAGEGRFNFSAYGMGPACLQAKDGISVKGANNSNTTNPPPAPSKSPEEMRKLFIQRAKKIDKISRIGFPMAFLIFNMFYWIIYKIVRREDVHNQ

[14] = target: T4, MAO-A (Homo sapiens, UniProt P21397); test: Inhibition of MAO-A (unknown origin) at 10 uM relative to control
T4 sequence (P21397 whole entry): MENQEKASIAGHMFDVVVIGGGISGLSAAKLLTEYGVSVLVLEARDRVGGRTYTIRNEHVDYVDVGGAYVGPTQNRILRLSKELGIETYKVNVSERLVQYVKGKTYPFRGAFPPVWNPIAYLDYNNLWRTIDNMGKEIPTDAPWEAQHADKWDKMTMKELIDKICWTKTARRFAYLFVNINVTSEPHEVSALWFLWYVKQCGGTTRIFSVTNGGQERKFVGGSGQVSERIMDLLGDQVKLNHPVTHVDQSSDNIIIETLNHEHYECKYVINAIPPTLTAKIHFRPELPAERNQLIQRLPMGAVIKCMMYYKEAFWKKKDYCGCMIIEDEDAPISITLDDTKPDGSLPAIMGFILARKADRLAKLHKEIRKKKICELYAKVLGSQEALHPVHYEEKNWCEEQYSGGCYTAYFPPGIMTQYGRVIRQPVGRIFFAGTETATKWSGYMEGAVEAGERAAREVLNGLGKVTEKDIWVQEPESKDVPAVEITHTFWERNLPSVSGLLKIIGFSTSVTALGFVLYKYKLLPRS

[15] = target: T5, MAO-B (Homo sapiens, UniProt P27338); test: Inhibition of MAO-B (unknown origin) at 10 uM relative to control
T5 sequence (P27338 whole entry): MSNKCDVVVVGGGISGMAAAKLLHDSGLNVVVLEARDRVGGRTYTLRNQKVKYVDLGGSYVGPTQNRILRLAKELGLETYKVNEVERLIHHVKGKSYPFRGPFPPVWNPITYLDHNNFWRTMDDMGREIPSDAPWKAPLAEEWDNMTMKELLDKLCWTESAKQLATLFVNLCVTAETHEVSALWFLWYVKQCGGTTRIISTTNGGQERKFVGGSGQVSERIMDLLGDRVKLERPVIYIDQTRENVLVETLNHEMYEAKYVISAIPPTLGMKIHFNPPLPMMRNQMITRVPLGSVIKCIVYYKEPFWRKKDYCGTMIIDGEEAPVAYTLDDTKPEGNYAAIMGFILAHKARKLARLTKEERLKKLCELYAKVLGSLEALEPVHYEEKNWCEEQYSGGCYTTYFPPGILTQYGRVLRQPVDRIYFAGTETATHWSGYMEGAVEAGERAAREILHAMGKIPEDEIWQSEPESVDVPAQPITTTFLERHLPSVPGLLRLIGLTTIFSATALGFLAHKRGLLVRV

[16] = Tmax in CD1 mouse at 30 mg/kg, po; type: ADME, organism-based; conditions: in vivo
Outline: (§2)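 Male CD1 mice, n = 3 per time point, dosed iv or po. About 1 mL blood taken by cardiac puncture into heparinized tubes, kept on wet ice, centrifuged 10 min at 800 g, 4 °C. Plasma stored at −80 °C; drug levels measured by HPLC–QTOF-MS.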

[17] = Cmax in CD1 mouse at 30 mg/kg, po; type: ADME, organism-based; set-up: dose 30 mg/kg, route oral; conditions: in vivo; outline: as §2
[18] = AUClast in CD1 mouse at 30 mg/kg, po; type: ADME, organism-based; set-up: dose 30 mg/kg, route oral, time 0 - last; conditions: in vivo; outline: as §2
[19] = tested on: Mus musculus; test: Oral bioavailability in CD1 mouse at 30 mg/kg; type: ADME, organism-based; conditions: in vivo; outline: as §2
[20] = Clearance in CD1 mouse at 30 mg/kg, iv; type: ADME, organism-based; conditions: in vivo; outline: as §2
[21] = Volume of distribution in CD1 mouse at 30 mg/kg, iv; type: ADME, organism-based; conditions: in vivo; outline: as §2
[22] = Terminal half life in CD1 mouse at 30 mg/kg, iv; type: ADME, organism-based; conditions: in vivo, read-out: beta t1/2 (converted); outline: as §2
[23] = AUClast in CD1 mouse at 30 mg/kg, iv; type: ADME, organism-based; set-up: dose 30 mg/kg, route intravenous, time 0 - last; conditions: in vivo; outline: as §2
[24] = tested on: Mus musculus; test: Ratio of drug level in brain to plasma in CD1 mouse at 30 mg/kg, po; type: ADME, organism-based
[25] = tested on: Mus musculus; test: Increase in plasma Cmax of D-serine in CD1 mouse at 30 mg/kg, po; type: ADME, organism-based; conditions: in vivo
[26] = tested on: Mus musculus; test: Decrease in plasma clearance of D-serine in CD1 mouse assessed as D-serine AUC (0 to 6 hrs) at 30 mg/kg, po (R[…]microg.hr/ml); type: functional
[27] = tested on: Salmonella typhimurium; test: Mutagenicity in Salmonella typhimurium TA100 by Ames test in absence of S9 mixture; type: toxicity, organism-based; conditions: salmonella enterica subsp. enterica serovar typhimurium

Chain of Voltage-gated inwardly rectifying potassium channel KCNH2 (Q12809 whole entry): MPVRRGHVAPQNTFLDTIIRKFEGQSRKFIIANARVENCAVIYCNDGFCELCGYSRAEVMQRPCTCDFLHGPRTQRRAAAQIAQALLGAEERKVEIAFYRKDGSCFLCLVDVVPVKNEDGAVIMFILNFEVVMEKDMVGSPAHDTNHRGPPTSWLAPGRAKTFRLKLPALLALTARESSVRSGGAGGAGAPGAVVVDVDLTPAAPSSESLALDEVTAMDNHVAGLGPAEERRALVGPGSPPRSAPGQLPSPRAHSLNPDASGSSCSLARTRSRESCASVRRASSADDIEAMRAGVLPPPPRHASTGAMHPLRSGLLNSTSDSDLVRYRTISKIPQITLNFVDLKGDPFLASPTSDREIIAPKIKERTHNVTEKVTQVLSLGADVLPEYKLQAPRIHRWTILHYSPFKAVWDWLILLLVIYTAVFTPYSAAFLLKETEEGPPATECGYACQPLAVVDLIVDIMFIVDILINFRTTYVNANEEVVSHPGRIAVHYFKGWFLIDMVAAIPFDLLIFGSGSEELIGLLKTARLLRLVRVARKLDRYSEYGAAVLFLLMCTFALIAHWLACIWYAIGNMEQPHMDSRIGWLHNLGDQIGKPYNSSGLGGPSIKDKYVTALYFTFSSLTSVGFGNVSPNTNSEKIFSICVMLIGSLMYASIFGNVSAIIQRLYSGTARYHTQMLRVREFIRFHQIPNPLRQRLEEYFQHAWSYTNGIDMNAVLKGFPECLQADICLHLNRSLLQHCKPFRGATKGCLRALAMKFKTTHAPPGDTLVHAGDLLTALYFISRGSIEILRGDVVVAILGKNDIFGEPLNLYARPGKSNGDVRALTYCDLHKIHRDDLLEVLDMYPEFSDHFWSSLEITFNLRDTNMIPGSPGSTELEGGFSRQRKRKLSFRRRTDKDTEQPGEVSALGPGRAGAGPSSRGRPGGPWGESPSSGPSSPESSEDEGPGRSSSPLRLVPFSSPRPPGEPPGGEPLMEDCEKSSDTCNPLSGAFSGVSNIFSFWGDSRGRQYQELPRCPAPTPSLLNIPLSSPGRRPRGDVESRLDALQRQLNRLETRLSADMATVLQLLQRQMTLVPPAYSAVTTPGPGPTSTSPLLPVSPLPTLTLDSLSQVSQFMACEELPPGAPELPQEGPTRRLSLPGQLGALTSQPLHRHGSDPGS

## O=C(Cn1nc(O)c(=O)[nH]c1=O)c1ccccc1
[1]
  IC50: 850 nM

## CC(Cn1nc(O)c(=O)[nH]c1=O)c1ccccc1 (configuration not stated)
[1]
  IC50: 3300 nM

## O=c1[nH]c(=O)n(CCc2ccc(O)cc2)nc1O
[1]
  IC50: 110 nM

## O=c1[nH]c(=O)n(CCc2ccc(-c3ccccc3)cc2)nc1O
[1]
  IC50: 50 nM

## O=c1[nH]c(=S)n(CCc2ccccc2)nc1O
[2]
  Stability: >= 99%
[3]
  Stability: 87%

## CO/N=C(\C(=O)N[C@@H]1C(=O)N2C(C(=O)O)=C(CSc3nc(=O)c(=O)[nH]n3C)CS[C@H]12)c1csc(N)n1 [CEFTRIAXONE]
[4]
  IC50: 10000 nM

## Cn1nc(O)c(=O)[nH]c1=O
[1]
  IC50: 2800 nM

## O=c1[nH]c(=O)n(CCc2ccc(Cl)cc2)nc1O
[1]
  IC50: 40 nM

## O=c1cc(CSc2ccc(Cl)c(Cl)c2)occ1O
[2]
  Stability: 5%

## COc1ccc(CCn2nc(O)c(=O)[nH]c2=O)cc1
[1]
  IC50: 120 nM

## COc1ccccc1CCn1nc(O)c(=O)[nH]c1=O
[1]
  IC50: 270 nM

## O=c1[nH]c(=O)n(Cc2ccc3ccccc3c2)nc1O
[1]
  IC50: 220 nM

## O=c1[nH]c(=O)n(CCc2cccc(Oc3ccccc3)c2)nc1O
[1]
  IC50: 240 nM

## O=c1[nH]c(=O)n(CCc2ccccn2)nc1O
[1]
  IC50: 760 nM

## O=c1[nH]c(=O)n(Cc2cccc3ccccc23)nc1O
[5]
  Ki: 60 nM
[6]
  inhibition: Active
[7]
  Activity: Non-toxic
[2]
  Stability: >= 99%
[3]
  Stability: >= 99%
[8]
  inhibition (INH): Not Active
[9]
  inhibition: < 5%
[10]
  inhibition: 22%
[11]
  inhibition: < 5%
[12]
  inhibition: < 5%
[13]
  inhibition: < 5%
[14]
  inhibition at 10 µM: ≤ 5%
[15]
  inhibition at 10 µM: ≤ 5%
[16]
  Tmax: 4.8 min
[17]
  Cmax: 13800 ng/mL
[18]
  AUC(0-t): 12900 ng·h/mL
[19]
  F: 79%
[20]
  clearance: 10.2 mL/min/kg
[21]
  Vd: 0.8 L/kg
[22]
  half-life: 54 min
[23]
  AUC(0-t): 16300 ng·h/mL
[24]
  BPR: 0.01
[25]
  Activity: Not Active
[26]
  Activity: 96.9 µg·h/mL
[27]
  Activity: Non-toxic

## O=c1[nH]c(=O)n(-c2ccccc2)nc1O
[1]
  IC50: > 100000 nM

## O=c1[nH]c(=O)n(CCn2ccc3cccnc32)nc1O
[1]
  IC50: 310 nM
